Test results reported in ChEMBL document CHEMBL3272327, “Hypocholesterolemic activity of 1,3-bis(substituted phenoxy)-2-propanones” (J Med Chem, 1976).

Legend:
[1] = tested on: Rattus norvegicus; assay: Hypocholesterolemic activity in rat assessed as [14C]palmitic acid level in small intestine at 10 mg/kg/day administered for 1 week measured after 22 hrs on day 7 by scintillation counting analysis (reference value: 4.43 +/- 1.43%); format: functional
Procedure, shortened: (§1)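 Male Sprague-Dawley rats on lab chow dosed orally once daily for 1 week at 10 mg/kg/day, suspended in 1% CMC, or given vehicle alone. On day 7, 5 μCi [1-14C]palmitic acid given orally. Killed after 22 hr; organs made into 10% water homogenates. Aliquots of 0.1 cc of homogenate, urine, blood or feces were digested and scintillation counted. Output is % of dose per tissue, N = 6.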

[2] = tested on: Rattus norvegicus; assay: Effect on body weight in rat at 5 mg/kg/day administered for 16 days measured on day 7 (reference value: 173 +/- 12 gms); format: ADME, organism-based; details: in vivo, 384 h
Procedure, shortened: (§2)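 Male Sprague-Dawley rats with chow and water ad libitum. Compound suspended in 1% CMC-water and given orally by intubation needle at 11:00 a.m., 1, 5, 10 or 50 mg/kg/day, for 16 days. Body weight (g) recorded on days 0, 7 and 16. N = 8.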

[3] = tested on: Rattus norvegicus; assay: Hypocholesterolemic activity in Sprague-Dawley rat assessed as serum cholesterol level at 50 mg/kg/day, po administered via intubation measured on day 10 by Liebermann-Burchard reaction (reference value: 100 +/- 7%); format: functional
[4] = tested on: Rattus norvegicus; assay: Hypocholesterolemic activity in rat assessed as [14C]palmitic acid level in heart at 10 mg/kg/day administered for 1 week measured after 22 hrs on day 7 by scintillation counting analysis (reference value: 0.23 +/- 0.10%); format: functional; procedure, shortened: as §1
[5] = tested on: Rattus norvegicus; assay: Hypocholesterolemic activity in rat assessed as [14C]cholesterol level in stomach at 10 mg/kg/day administered for 1 week measured after 22 hrs on day 7 by scintillation counting analysis (reference value: 8.87 +/- 4.00%); format: functional
Procedure, shortened: (§3)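 Male rats were dosed orally for 1 week (10 mg/kg/day) or with 1% CMC. On day 7 they received 5 μCi [4-14C]cholesterol orally and were killed after 22 hr. Organs were homogenized (10% in water); 0.1-cc aliquots of homogenate, urine, blood or feces were digested with Protosol. Samples were counted in toluene/Triton X-100 (2:1) scintillant with 0.4% PPO and 0.01% POPOP. Results are % of dose per tissue, N = 6.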

[6] = tested on: Rattus norvegicus; assay: Hypocholesterolemic activity in rat assessed as [14C]cholesterol level in heart at 10 mg/kg/day administered for 1 week measured after 22 hrs on day 7 by scintillation counting analysis (reference value: 0.39 +/- 0.13%); format: functional; procedure, shortened: as §3
[7] = tested on: Rattus norvegicus; assay: Hypocholesterolemic activity in rat assessed as [14C]palmitic acid level in spleen at 10 mg/kg/day administered for 1 week measured after 22 hrs on day 7 by scintillation counting analysis (reference value: 0.46 +/- 0.24%); format: functional; procedure, shortened: as §1
[8] = tested on: Rattus norvegicus; assay: Hypocholesterolemic activity in [14C]palmitic acid-treated rat assessed as increase in free fatty acid accumulation in liver at 10 mg/kg/day administered for 1 week by scintillation counting analysis; format: functional
[9] = tested on: Rattus norvegicus; assay: Hypocholesterolemic activity in rat assessed as [14C]cholesterol level in spleen at 10 mg/kg/day administered for 1 week measured after 22 hrs on day 7 by scintillation counting analysis (reference value: 1.41 +/- 1.01%); format: functional; procedure, shortened: as §3
[10] = tested on: Rattus norvegicus; assay: Hypocholesterolemic activity in rat assessed as serum triglyceride level at 10 mg/kg/day administered for 8 days (reference value: 100 +/- 15%); format: functional
Procedure, shortened: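 Male Sprague-Dawley rats dosed orally at 10 mg/kg/day in 1% CMC. Serum triglycerides were measured with a stat pack kit after 8 days of dosing. Expressed as percent of vehicle control, N = 8; Student's t test.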

[11] = tested on: Rattus norvegicus; assay: Effect on adrenal gland weight in rat at 10 mg/kg/day administered for 16 days measured 24 hrs after last drug dosage relative to total body weight (reference value: 0.015 +/- 0.003%); format: ADME, organism-based; details: in vivo
[12] = tested on: Rattus norvegicus; assay: Effect on body weight in rat at 5 mg/kg/day administered for 16 days measured on day 16 (reference value: 233 +/- 16 gms); format: ADME, organism-based; details: in vivo, 384 h; procedure, shortened: as §2
[13] = tested on: Rattus norvegicus; assay: Hypocholesterolemic activity in rat assessed as [14C]cholesterol level in chyme at 10 mg/kg/day administered for 1 week measured after 22 hrs on day 7 by scintillation counting analysis (reference value: 8.72 +/- 4.95%); format: functional; procedure, shortened: as §3
[14] = tested on: Rattus norvegicus; assay: Hypocholesterolemic activity in rat assessed as [14C]palmitic acid level in stomach at 10 mg/kg/day administered for 1 week measured after 22 hrs on day 7 by scintillation counting analysis (reference value: 0.65 +/- 0.46%); format: functional; procedure, shortened: as §1
[15] = tested on: Rattus norvegicus; assay: Effect on food intake in rat at 1 mg/kg/day measured during first week (reference value: 19.1 +/- 1.7 gms); format: ADME, organism-based; details: in vivo
Procedure, shortened: (§4)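 Male rats dosed orally at 1, 5, 10 or 50 mg/kg/day in 1% CMC. Average food intake in grams per rat per week measured over a 2-week period, first and second weeks reported separately. N = 8, Student's t test against the 1% CMC control.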

[16] = tested on: Rattus norvegicus; assay: Effect on vesicular gland weight in rat at 1 mg/kg/day administered for 16 days measured 24 hrs after last drug dosage relative to total body weight (reference value: 0.10 +/- 0.04%); format: ADME, organism-based; details: in vivo
[17] = tested on: Rattus norvegicus; assay: Hypocholesterolemic activity in rat assessed as [14C]cholesterol level in vas deferens at 10 mg/kg/day administered for 1 week measured after 22 hrs on day 7 by scintillation counting analysis (reference value: 0.03 +/- 0.02%); format: functional; procedure, shortened: as §3
[18] = tested on: Rattus norvegicus; assay: Effect on liver weight in rat at 10 mg/kg/day administered for 16 days measured 24 hrs after last drug dosage relative to total body weight (reference value: 4.22 to 4.54%); format: ADME, organism-based; details: in vivo
[19] = tested on: Rattus norvegicus; assay: Effect on RNA content in rat liver at 10 mg/kg/day administered for 16 days (reference value: 100 +/- 8%); format: ADME, organism-based; details: in vivo, 384 h
[20] = tested on: Rattus norvegicus; assay: Hypocholesterolemic activity in Sprague-Dawley rat assessed as serum cholesterol level at 5 mg/kg/day, po administered via intubation measured on day 4 by Liebermann-Burchard reaction (reference value: 100 +/- 7%); format: functional
[21] = tested on: Rattus norvegicus; assay: Hypocholesterolemic activity in Sprague-Dawley rat assessed as serum cholesterol level at 5 mg/kg/day, po administered via intubation measured on day 16 by Liebermann-Burchard reaction (reference value: 100 +/- 8%); format: functional
[22] = tested on: Rattus norvegicus; assay: Effect on food intake in rat at 1 mg/kg/day measured during second week (reference value: 23.4 +/- 1.8 gms); format: ADME, organism-based; details: in vivo; procedure, shortened: as §4
[23] = tested on: Rattus norvegicus; assay: Effect on testes weight in rat at 50 mg/kg/day administered for 16 days measured 24 hrs after last drug dosage relative to total body weight (reference value: 1.08 +/- 0.08%); format: ADME, organism-based, Testis; details: in vivo
[24] = tested on: Rattus norvegicus; assay: Effect on brain weight in rat at 1 mg/kg/day administered for 16 days measured 24 hrs after last drug dosage relative to total body weight (reference value: 0.67 +/- 0.05%); format: ADME, organism-based; details: in vivo
[25] = tested on: Rattus norvegicus; assay: Hypocholesterolemic activity in rat assessed as [14C]palmitic acid level in blood at 10 mg/kg/day administered for 1 week measured after 22 hrs on day 7 by scintillation counting analysis (reference value: 0.11 +/- 0.06%); format: functional
[26] = tested on: Rattus norvegicus; assay: Effect on body weight in rat at 50 mg/kg/day administered for 16 days measured on day 7 (reference value: 173 +/- 12 gms); format: ADME, organism-based; details: in vivo, 384 h; procedure, shortened: as §2

Cc1ccc(OCC(=O)COc2ccc(C)cc2)cc1
Activity [1]: 6.05% | Activity [2]: 168 g | Activity [3]: 46% | Activity [4]: 0.26% | Activity [5]: 3.36% | Activity [6]: 0.58% | Activity [7]: 0.37% | Activity [8]: 10% | Activity [9]: 1.86% | Activity [10]: 70% | Activity [11]: 0.016% | Activity [12]: 241 g | Activity [13]: 9.21% | Activity [14]: 0.48% | Activity [15]: 19.2 g | Activity [16]: 0.19% | Activity [17]: 0.07% | Activity [18]: 4.65% | Activity [19]: 104% | Activity [20]: 74% | Activity [21]: 56% | Activity [22]: 29.2 g | Activity [23]: 1.19% | Activity [24]: 0.74% | Activity [25]: 0.03% | Activity [26]: 171 g
